Assay results pooled from the literature.
Compare with care: the assays were run in different laboratories.
AMY2: Pancreatic alpha-amylase (AMY2, Sus scrofa, UniProt P00690)
CHRM2: Muscarinic acetylcholine receptor M2 (CHRM2, Homo sapiens, UniProt P08172)
CDK4 with cyclin D1: Cyclin-dependent kinase 4, with cyclin D1 (CDK4, Homo sapiens, UniProt P11802)
CDK4 with cyclin D3: Cyclin-dependent kinase 4, with cyclin D3 (CDK4, Homo sapiens, UniProt P11802)
CACNA1C: Voltage-dependent L-type calcium channel subunit alpha-1C (CACNA1C, Homo sapiens, UniProt Q13936)

Compound | target | test | system | setting | IC50 [µM]
O=c1cc(-c2ccc(O)c(O)c2)oc2cc(O)cc(O)c12 | AMY2 | enzyme activity, inhibitor | – | – | 2.18
NC(=O)c1nnn(Cc2cc(Cl)c(C(=O)c3ccc(Cl)cc3)c(Cl)c2)c1N | CHRM2 | cAMP, antagonist | – | – | 1.85
O=C(CCNC(=O)CNC(=O)CC(c1ccccc1)(c1ccccc1)c1ccccc1)NC[C@@H]1CCCN(Cc2ccc(F)nc2)C1 | CHRM2 | ligand displacement, radioligand | – | cell membranes | > 30
CN(C)C(=O)c1cc2cnc(Nc3ccc(-c4ccc5c(=O)cc(N6CCOCC6)oc5c4)c(F)c3)nc2n1C1CCCC1 | CDK4 with cyclin D1 | enzyme activity, inhibitor, radiometric | – | – | 0.0123
O=C(CCNC(=O)CNC(=O)CC(c1ccccc1)(c1ccccc1)c1ccccc1)NC[C@@H]1CCCN(Cc2cccnc2F)C1 | CHRM2 | ligand displacement, radioligand | – | cell membranes | > 30
Cc1cc(O)c(-c2ccc([C@@H](C)CN(C)C)cc2)c2c1[nH]c(=O)c1sccc12 | Cyclin-dependent kinase 19, with cyclin C (CDK19, Homo sapiens, UniProt Q9BWU1) | enzyme activity, inhibitor | – | – | > 1
O=c1c(O)c(-c2ccc(O)cc2)oc2cc(O)cc(O)c12 | AMY2 | enzyme activity, inhibitor | – | – | 10.4
CNS(=O)(=O)c1ccc(Nc2ncc3cc(Cl)c(=O)n(C4CCCC4)c3n2)c(C)c1 | CDK4 with cyclin D3 | enzyme activity, inhibitor, radiometric | – | – | 0.022
CN(C)C(=O)c1cc2cnc(Nc3ccc(-c4cccc5c(=O)cc(N6CCOCC6)oc45)cc3)nc2n1C1CCCC1 | CDK4 with cyclin D1 | enzyme activity, inhibitor, radiometric | – | – | 0.226
CC(C)NC(=O)COc1cccc(-c2nc(Nc3ccc4[nH]ncc4c3)c3ccccc3n2)c1 | Organic anion transporter 3 (SLC22A8, Homo sapiens, UniProt Q8TCC7) | transporter uptake, inhibitor, radiometric | HEK293 | – | > 1
CN1CCN(c2cc(=O)c3ccc(Nc4ncc5cc(C(=O)N(C)C)n(C6CCCC6)c5n4)cc3o2)CC1 | CDK4 with cyclin D1 | enzyme activity, inhibitor, radiometric | – | – | 0.008
NC/C(=C\F)COc1cccc(Cn2c(=S)[nH]c(=O)c3[nH]cnc32)c1 | CACNA1C | ion current, inhibitor | – | – | > 100
CN(C)C(=O)c1cc2cnc(Nc3cncc(-c4cccc5c(=O)cc(N6CCOCC6)oc45)c3)nc2n1C1CCCC1 | CDK4 with cyclin D1 | enzyme activity, inhibitor, radiometric | – | – | 0.054
CNS(=O)(=O)c1ccc(Nc2ncc(C(F)(F)F)c(N3CCC[C@](C)(O)C3)n2)c(C)c1 | CDK4 with cyclin D3 | enzyme activity, inhibitor, radiometric | – | – | 0.827
COc1ccc2c(c1)CN(C(=O)CCN1CCC(Cc3ccccc3)CC1)CC[S@@+]2[O-] | CACNA1C | ion current, inhibitor, patch clamp | – | – | > 100
Cc1c(N2CCOCC2)oc2c(-c3ccc(Nc4ncc5cc(C(=O)N(C)C)n(C6CCCC6)c5n4)cc3F)cccc2c1=O | CDK4 with cyclin D1 | enzyme activity, inhibitor, radiometric | – | – | 3.3
CNS(=O)(=O)c1ccc(Nc2ncc(C(F)(F)F)c(N3CCC(C)(O)CC3)n2)c(C)c1 | CDK4 with cyclin D3 | enzyme activity, inhibitor, radiometric | – | – | 0.201
CN(C)C(=O)c1cc2cnc(Nc3cccc4c(=O)cc(N5CCOCC5)oc34)nc2n1C1CCCC1 | CDK4 with cyclin D1 | enzyme activity, inhibitor, radiometric | – | – | > 10
CNS(=O)(=O)c1ccc(Nc2ncc(C(F)(F)F)c([C@H]3CC[C@@](C)(O)CC3)n2)c(C)c1 | CDK4 with cyclin D3 | enzyme activity, inhibitor, radiometric | – | – | 3.47
